ChEMBL document CHEMBL4513216, “Probing the Open Global Health Chemical Diversity Library for Multistage-Active Starting Points for Next-Generation Antimalarials” (ACS Infect Dis, 2020)

Assay: Toxicity liver stage against HepG2, at 10uM
Format: cell-based
Parameters: test concentration 10 uM, cell line HepG2-A16-CD81EGFP
Details: human, HepG2-A16-CD81EGFP cells; read-out: INHIBITION
Summary of the method: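 Uninfected HepG2-A16-CD81EGFP cells, 3 × 10^3 per well, 1536-well, plated on prespotted compound at 10 μM final, parasite-free screening media added to match infected plates; puromycin 10 μM positive, DMSO 0.5% negative; run in parallel with 48 h PbLuc assay at 37 °C, 5% CO2; viability by CellTiter-Glo luminescence, normalized to controls.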

| Structure (SMILES) | cytotoxicity at 10 µM [%] |
| --- | --- |
| O=C1NCCCc2c1oc1ccc(O)c(CN3CCOCC3)c21 | 13.3 |
| O=C(Cn1ccc2cc(Br)ccc21)NC[C@@H]1CCCN2CCCC[C@H]12 | 14.5 |
| CCO[C@H]1CN(C(=O)c2ccc3c(c2)OCO3)[C@@H]2COC[C@H]12 | -130 |
| CS(=O)(=O)N1CCc2c(nnn2CC2CC2)C1COCC1CC1 (stereo unspecified) | -3.15 |
| Cc1ccc(N2CC3(CCN(c4nccs4)C3)C2)nn1 | -5.85 |
| O=c1c2cc3c(cc2nnn1Cc1ccccc1Cl)OCCO3 | 9.32 |
| Cc1nc(NCCCn2cccn2)c2c(n1)c(C)nn2C | 6.64 |
| Cc1nnc(SCC(=O)NCc2ccc3c(c2)CCC(=O)N3)n1C | 9.73 |
| CS(=O)(=O)Nc1ccn(Cc2ccc(Cl)cc2)n1 | 6.44 |
| CNc1cncc(C2CCN(C(=O)c3coc(C)n3)CC2)n1 | 0.109 |
| COc1ccc(Oc2nccnc2C2CCN(C(C)=O)CC2)cc1 | -12.4 |
| COc1cnc(C2(O)CCN(C(=O)c3ccccn3)CC2)c(OC)n1 | -8.99 |
| Cc1c[nH]nc1C1CCCCN1C(=O)CCn1nccc1C (stereo unspecified) | -6.39 |
| CC(=O)N1CC2(CCN(Cc3ccc(Cl)cc3)C2)Cc2ccccc21 (stereo unspecified) | 7.74 |
| COCCNC(=O)CN(C)C(C)c1nc(C)no1 (stereo unspecified) | 0.668 |
| N#Cc1cnc(NCc2cccc(C(=O)N3CCCC3)c2)c(Cl)c1 | -0.657 |
| Cc1ccc(CNS(=O)(=O)CCCC#N)cc1F | -9.48 |
| CSC1(CNC(=O)N(C)Cc2ccc(C)s2)CCOCC1 | -46.5 |
| COCC(=O)N[C@H](C(=O)NC(C)c1cc(C)ccc1C)C(C)C (stereo partly specified) | 0.341 |
| CN1CCOC(CNC(=O)C2(c3ccccc3)CCC2)C1 (stereo unspecified) | 6.17 |
| Cc1ncc(C(=O)OCC2CCN(c3ccccc3)C2)s1 (stereo unspecified) | -16 |
| CCN(CC)C(=O)CCc1nc(-c2cnn3c(C)cc(C)nc23)no1 | -11.5 |
| CCn1nc(C)cc1C(=O)N1CCC(Nc2ccc(C)nn2)CC1 | -4.32 |

| Structure (SMILES) | cytotoxicity at 10 µM [%] |
| --- | --- |
| Cc1c(NC(C)C(C)C)cccc1C(=O)NCc1nccn1C (stereo unspecified) | -5.99 |
| CCC(NC(=O)NCC(=O)Nc1ccc(F)cc1)c1ccncc1 (stereo unspecified) | -10.9 |
| COc1ccc(C(O)CN2CC(n3cc(C)cn3)C2)cc1 (stereo unspecified) | 4.52 |
| COc1c(C)cnc(CSc2nnc(NC3CC3)s2)c1C | 10.9 |
| CCN(CC)S(=O)(=O)N1CCCN(CC(=O)NC(C)C)CC1 | 2.75 |
| Cc1ccn(-c2ccccc2NCc2scnc2C)n1 | 7.28 |
| Cc1ccc(C2CN(c3nnc(C(F)F)s3)CCO2)c(C)c1 (stereo unspecified) | 3.28 |
| N#Cc1ccc(C(=O)NS(=O)(=O)c2ccc(C#N)c(Cl)c2)cc1 | 5.44 |
| N#Cc1ccc(C(=O)NS(=O)(=O)c2ccc(F)c(F)c2)cc1 | -4.11 |
| CCN(Cc1ccoc1)C(=O)NC1CCN(CC=C(C)C)CC1 | -3.89 |
| Cc1ncc2c(n1)CN(C(C(N)=O)c1ccc(F)cc1)CC2 (stereo unspecified) | -1.01 |
| Cc1nn(-c2ccccc2)nc1C(=O)NCC(c1ccsc1)N(C)C (stereo unspecified) | -22.3 |
| CC(=O)N(Cc1c(F)cccc1F)C1CCCC1 | -3.63 |
| Cc1cccc(C2(O)CCN(C(=O)c3ccccn3)CC2)c1C | -0.823 |
| CS(=O)(=O)Cc1ccc(Cl)c(NCc2noc(C3CC3)n2)c1 | 6.95 |
| NC(=O)c1cccc(CCNC(=O)N2CCCC2)c1 | -3.88 |
| COCCC1(CNC(=O)Nc2ccnc(C)c2)CCCC1 | 2.12 |
| Cc1cnc(CNS(=O)(=O)CCC2CCCO2)o1 (stereo unspecified) | 9.84 |
| Cc1ccc(NC(=O)NCC(c2cnn(C)c2)N(C)C)c(C)c1 (stereo unspecified) | -0.538 |
| CCC(Nc1ccc(CCN2CCCCC2)cc1)C(N)=O (stereo unspecified) | 4.47 |
| CN(Cc1ccc([S+](C)[O-])cc1)c1cncc(Br)c1 (stereo unspecified) | 11.7 |
| CN1CCN(C(=O)c2ccc3c(c2)[nH]c(=O)n3C2CCCC2)CC1 | -42.2 |
| CCCN(CC(=O)OC)S(=O)(=O)c1cnc2c(c1)c(C)nn2C | -2.61 |

| Structure (SMILES) | cytotoxicity at 10 µM [%] |
| --- | --- |
| CC(=O)NCc1ccc(-n2ccnc2C)nc1 | -6.49 |
| CC(C)NC(=O)c1nnn(-c2cccc(C(F)(F)F)c2)c1C1CC1 | -19 |
| CS(=O)(=O)N1CCC(c2nc3ccc(-c4cccc(F)c4)cn3n2)CC1 | 22.6 |
| COCCC1COC2(CCN(C(=O)c3ccsc3)CC2)C1 (stereo unspecified) | -71.2 |
| CN1C(=O)CC(c2cnn(C)c2)C12CCN(C(=O)c1ccnnc1)CC2 (stereo unspecified) | -74.4 |
| CCN1CCCn2c(nc(CNC(=O)c3ccsc3)cc2=O)C1 | 1.16 |
| CCn1nc(CC(C)C)cc1C(=O)N1CC(c2ccncc2)C1 | -6.38 |
| COCCNc1cc(-c2cccc(C(=O)O)c2C)c2cc[nH]c2n1 | -3.85 |
| CNC(=O)C1CCN(c2ncnc3c2CCN(C(=O)C2CC2)C3)C1 (stereo unspecified) | 1.67 |
| CCN(Cc1nc(COC)no1)C(=O)CCNC(=O)c1ccccc1F | -4.17 |
| CCC(NC(=O)C1CCN(C(C)C)CC1)c1cn2cccnc2n1 (stereo unspecified) | -6.21 |
| CCc1nccn1CC(=O)N1CCN(C2CCc3ccccc3C2)CC1 (stereo unspecified) | -119 |
| COc1cc(CNc2nc3c(c(=O)[nH]2)CCNC3)cc(OC)c1OC | 4.72 |
| COCCCN1CC2(CCN(C(=O)c3ncc(F)cc3F)CC2)CC1=O | -3.94 |
| CNc1cc(C(=O)N2CCC3(CC2)Nc2ccccc2NC3=O)ccn1 | 3.46 |
| CCOc1ccc2nc(CN3CCC(CN)C3)ccc2c1 (stereo unspecified) | -7.41 |
| COc1nc2ccn(CCc3cc(O)nc(C)n3)c(=O)c2cc1C#N | 10.9 |
| CCC(C(=O)NCc1csc(N2CCOCC2)n1)n1cccn1 (stereo unspecified) | -2.88 |
| CCc1ccccc1OCCN1C[C@@H](NS(C)(=O)=O)[C@H](C(C)C)C1 | -47.5 |
| N[C@H]1CN(S(=O)(=O)c2ccccc2)C[C@@H]1C1CC1 | -14.3 |
| C[C@@H]1CN(C2CCCCC2)CC[C@@]1(O)C1CCOCC1 | -7.58 |
| Cn1ccnc1CN1CCC(CNS(=O)(=O)c2cccnc2)C1 (stereo unspecified) | 6.03 |
| Cc1cccc(-n2ncc3c2CCCC3NCC(C)(C)CO)c1C (stereo unspecified) | -1.19 |

| Structure (SMILES) | cytotoxicity at 10 µM [%] |
| --- | --- |
| COc1cc(-c2cnnc(NCCCOC(C)C)n2)cc(OC)c1OC | 3.51 |
| COCCn1ccnc1C1CCCN(c2ncnc3c2CCC3)C1 (stereo unspecified) | 1.66 |
| CC(=O)Nn1ccc2c(nnc3c(-c4ccc(F)cc4)cnn32)c1=O | 1.36 |
| CC(=O)Nn1ccc2c(nnc3c(-c4ccccc4)cnn32)c1=O | 3.06 |
| CCN(Cc1cc(Cl)ccc1OC)Cc1cc(C)nn1C | 6.62 |
| COCCC1(C(=O)O)CCCN(Cc2cc3c(cc2Cl)OCO3)C1 (stereo unspecified) | -5.41 |
| Cc1ccccc1CSc1nc(N)cc(N2C[C@H](O)[C@@H](N(C)C)C2)n1 | 17.3 |
| N#CCCn1nc(C(F)(F)F)c2c1CCC2 | -12 |
| Cc1cccc(C)c1OC1CCN(Cc2ccn(C)c(=O)c2)CC1 | -2.95 |
| CSC(C)C(=O)N(C)CCCc1cc(-c2ccccc2)no1 (stereo unspecified) | 2.63 |
| CN(C)c1ncccc1CNC(=O)N1CCCC1CN1CCCC1 (stereo unspecified) | -12.4 |
| CCc1nc(C2CCCN2C(=O)c2cc[nH]n2)no1 (stereo unspecified) | -15.6 |
| Cc1cnn(CC(C)NCc2ccc(OCC(N)=O)cc2)c1 (stereo unspecified) | -11.7 |
| Cc1ccccc1NC(=O)N1CCN(Cc2noc(C3CC3)n2)CC1 | -17 |
| CC(NC(=O)NCCCN(C)S(C)(=O)=O)c1ccc(F)cc1 (stereo unspecified) | -21.9 |
| Fc1ccc(-c2nc(CN3CCOC(Cn4cccn4)C3)co2)cc1 (stereo unspecified) | -3.78 |
| CC1CN(Cc2nccn2C)CCN1c1ccc2nncn2n1 (stereo unspecified) | -8.52 |
| CN(Cc1cnn(-c2ccccc2)n1)CC1CCCN1c1cccnn1 (stereo unspecified) | -6.56 |
| CC(=O)Nc1nc(C(=O)N2CCCC(n3nc(C)cc3C)C2)cs1 (stereo unspecified) | 0.74 |
| Cc1nccn1C1CCCN(C(=O)c2ccc3c(c2)COC3)C1 (stereo unspecified) | -10.8 |
| COc1ccc(S(=O)(=O)NCc2cccnc2N(C)C)cc1F | 5.8 |
| CC(C)(C)c1nnc(CN2CCN(CC(O)c3ccccc3)CC2)o1 (stereo unspecified) | -12.8 |
| CS(=O)(=O)NCC1CCCN(C(=O)c2cc3ccccc3o2)C1 (stereo unspecified) | -1.82 |

| Structure (SMILES) | cytotoxicity at 10 µM [%] |
| --- | --- |
| Cn1ccc(CN2CCC(COC3CCCC3)CC2)cc1=O | -1.68 |
| CN(Cc1ccco1)C[C@H]1OC[C@@H]2CN(c3ncc(F)cn3)CC[C@@H]21 | 21.9 |
| CC1CCN(C(=O)CN2CC(c3nc(C4CC4)no3)C2)CC1 | -6.6 |
| CC(C)c1nn(C)c(Cl)c1CNCc1cccnc1N(C)C | 10.7 |
| CC(C)N1[C@H](Cn2cncn2)C[C@@H]2CN(Cc3cccs3)CC[C@@H]21 | -109 |
| CN(C)C1CC2(CCN(C(=O)C3(C#N)CC3)CC2)c2ccccc21 (stereo unspecified) | -113 |
| c1cnc(N2C[C@H]3CCN(Cc4ccncc4)C[C@H]3C2)nc1 | -103 |
| CC1c2ncc(Cn3cccn3)n2CCN1Cc1ccccn1 (stereo unspecified) | -106 |
| Cn1cc(C[C@H]2[C@H](O)CCN2Cc2ccc(F)cc2)cn1 | -75.9 |
| O=C([C@H]1CCCN1)N1CC2(CCNCC2)c2cc(Cl)ccc21 | 0.286 |
| Cc1nnc(N2CCCC3(CN(Cc4ccc(F)cc4)CCO3)C2)o1 (stereo unspecified) | -6.63 |
| CN(C)[C@@H]1CCN(C(=O)c2cccn2C)[C@H]1Cc1cnn(C)c1 | -74.6 |
| Fc1cccc(CN2CCOCC3(CCN(C4CCOCC4)C3)C2)c1 (stereo unspecified) | -0.503 |
| Cc1noc(C)c1C(=O)N1Cc2ncn(C)c2C(COCC2CC2)C1 (stereo unspecified) | -111 |
| CN(C)C1COC2(CCN(S(=O)(=O)c3ccc(F)cc3)CC2)C1 (stereo unspecified) | -129 |
| COc1ccccc1-c1ccc(C(=O)N2C[C@@H]3CC[C@H]2CN(C)C3)cc1 | -18.2 |
| COCC(=O)NCC1(COc2cccnc2)C[C@@H](O)[C@@H](O)C1 (stereo partly specified) | 2.52 |
| Cc1cccc(CN2C[C@@H]3CC[C@H]2CN(Cc2[nH]cnc2C)C3)n1 | -3.43 |
| Cc1cnc(CN(C)C(=O)C23CNCC2CNC3)[nH]1 (stereo unspecified) | -6.46 |
